Assay results from ChEMBL document CHEMBL4613313, “Multiple in Vitro Inhibition of HIV-1 Proteins by 2,6-Dipeptidyl-anthraquinone Conjugates Targeting the PBS RNA” (ACS Med Chem Lett, 2020).
Activity calls are given as the source filed them. No cut-off for these calls is given here.

How the values were obtained:
[1] = target: PBS RNA; experiment: Binding affinity to HIV1 (+)/(-) PBS RNA sequence assessed as inhibition of HIV-1 Tat (48 to 57 residues) mediated (+)/(-)PBS RNA annealing preincubated with (+)/(-)PBS RNA for 15 mins followed by peptide addition and measured after 10 mins by RAMPA assay; format: nucleic-acid assay, Human immunodeficiency virus 1
In short: (§1)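 Each folded PBS RNA strand (1 μM) was preincubated with compound for 15 min at room temperature. The two strands were then mixed with annealer: NC at 3 μM for line 4, Tat(48–57) […]. Annealing ran 10 min at room temperature and products were resolved by gel. The annealer-induced duplex band was quantified to derive IC50, reported as mean ± SEM of triplicate experiments.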

[2] = system: PBS RNA; experiment: Binding affinity to HIV1 (-)PBS RNA assessed as compound-RNA complex formation at stoichiometry ratio of 1:1 incubated for 30 mins measured under non-denaturing conditions by ESI-MS analysis; format: nucleic-acid assay; details: Human immunodeficiency virus 1
In short: (§2)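 In ESI-MS spectra of compound–RNA mixtures, peaks for free RNA and complexed species were quantified. The percentage of bound substrate in each spectrum gave the relative binding affinity for each RNA construct.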

[3] = target: PBS RNA; experiment: Binding affinity to HIV1 (+)PBS/(-)PBS RNA sequence assessed as inhibition of recombinant full-length HIV-1 nucleocapsid protein-mediated (+)/(-)PBS RNA annealing preincubated with (+)/(-)PBS RNA for 15 mins followed by NC addition and measured after 10 mins by RAMPA assay; format: nucleic-acid assay, Human immunodeficiency virus 1; in short: as §1
[4] = system: PBS RNA; experiment: Binding affinity to HIV1 (+)PBS RNA assessed as compound-RNA complex formation at stoichiometry ratio of 1:1 incubated for 30 mins measured under non-denaturing conditions by ESI-MS analysis; format: nucleic-acid assay; details: Human immunodeficiency virus 1; in short: as §2
[5] = system: PBS RNA; experiment: Binding affinity to HIV1 (-)PBS RNA assessed as compound-RNA complex formation at stoichiometry ratio of 2:1 incubated for 30 mins measured under non-denaturing conditions by ESI-MS analysis; format: nucleic-acid assay; details: Human immunodeficiency virus 1
In short: (§3)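 ESI-MS binding: compound–RNA mixtures analysed for free and compound-bound RNA species, including 2:1 complexes. Species peak intensities were quantified to give the free versus bound partitioning, and the percentage of bound substrate in each spectrum was used to derive relative binding affinity for each RNA construct.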

[6] = system: PBS RNA; experiment: Binding affinity to HIV1 (+)PBS RNA assessed as compound-RNA complex formation at stoichiometry ratio of 2:1 incubated for 30 mins measured under non-denaturing conditions by ESI-MS analysis; format: nucleic-acid assay; details: Human immunodeficiency virus 1; in short: as §3
[7] = system: PBS RNA; experiment: Binding affinity to HIV1 (+)PBS RNA at apical loop assessed as compound-RNA complex formation at stoichiometry ratio of 1:1 by MS/MS spectrum analysis; format: nucleic-acid assay; details: Human immunodeficiency virus 1

NCCCC(N)C(=O)NCC(=O)Nc1ccc2c(c1)C(=O)c1ccc(NC(=O)CNC(=O)C(N)CCCN)cc1C2=O (stereo unspecified)
IC50 [1]: 34 µM | Activity [2]: Active | IC50 [3]: 30 µM | Activity [4]: Active

C[C@@H](NC(=O)C(N)CCCCN)C(=O)Nc1ccc2c(c1)C(=O)c1ccc(NC(=O)[C@@H](C)NC(=O)C(N)CCCCN)cc1C2=O (stereo partly specified)
IC50 [1]: 48 µM | Activity [2]: Active | IC50 [3]: 54 µM | Activity [4]: Active

C[C@H](NC(=O)C(N)CCCN)C(=O)Nc1ccc2c(c1)C(=O)c1ccc(NC(=O)[C@H](C)NC(=O)C(N)CCCN)cc1C2=O (stereo partly specified)
IC50 [1]: 16 µM | Activity [2]: Active | IC50 [3]: 21 µM | Activity [4]: Active

C[C@H](NC(=O)C(N)CCCCN)C(=O)Nc1ccc2c(c1)C(=O)c1ccc(NC(=O)[C@H](C)NC(=O)C(N)CCCCN)cc1C2=O (stereo partly specified)
IC50 [1]: 15 µM | Activity [5]: Active | IC50 [3]: 12 µM | Activity [6]: Active | Activity [7]: Active

NCCCCC(N)C(=O)NCCC(=O)Nc1ccc2c(c1)C(=O)c1ccc(NC(=O)CCNC(=O)C(N)CCCCN)cc1C2=O (stereo unspecified)
IC50 [1]: > 100 µM | IC50 [3]: 85 µM

C[C@H](NC(=O)C(N)CCN)C(=O)Nc1ccc2c(c1)C(=O)c1ccc(NC(=O)[C@H](C)NC(=O)C(N)CCN)cc1C2=O (stereo partly specified)
IC50 [1]: > 100 µM | Activity [2]: Active | IC50 [3]: 88 µM | Activity [4]: Active

NCCC(N)C(=O)NCCC(=O)Nc1ccc2c(c1)C(=O)c1ccc(NC(=O)CCNC(=O)C(N)CCN)cc1C2=O (stereo unspecified)
IC50 [1]: 24 µM | Activity [2]: Active | IC50 [3]: 30 µM | Activity [4]: Active

NCCCC(N)C(=O)NCCC(=O)Nc1ccc2c(c1)C(=O)c1ccc(NC(=O)CCNC(=O)C(N)CCCN)cc1C2=O (stereo unspecified)
IC50 [1]: 20 µM | Activity [5]: Active | IC50 [3]: 20 µM | Activity [6]: Active

NCCCCC(N)C(=O)NCC(=O)Nc1ccc2c(c1)C(=O)c1ccc(NC(=O)CNC(=O)C(N)CCCCN)cc1C2=O (stereo unspecified)
IC50 [1]: 18 µM | Activity [5]: Active | IC50 [3]: 23 µM | Activity [6]: Active

C[C@H](NC1(N)CCNCC1)C(=O)Nc1ccc2c(c1)C(=O)c1ccc(NC(=O)[C@H](C)NC3(N)CCNCC3)cc1C2=O
IC50 [1]: > 200 µM | Activity [2]: Active | IC50 [3]: > 200 µM | Activity [4]: Active

C[C@@H](NC1CCNCC1)C(=O)Nc1ccc2c(c1)C(=O)c1ccc(NC(=O)[C@@H](C)NC3CCNCC3)cc1C2=O
IC50 [1]: > 200 µM | Activity [2]: Active | IC50 [3]: > 200 µM | Activity [4]: Active

C[C@H](NC(=O)C(N)CN)C(=O)Nc1ccc2c(c1)C(=O)c1ccc(NC(=O)[C@H](C)NC(=O)C(N)CN)cc1C2=O (stereo partly specified)
IC50 [1]: 45 µM | Activity [2]: Active | IC50 [3]: 54 µM | Activity [4]: Active

C[C@@H](NC(=O)C(N)CCCN)C(=O)Nc1ccc2c(c1)C(=O)c1ccc(NC(=O)[C@@H](C)NC(=O)C(N)CCCN)cc1C2=O (stereo partly specified)
IC50 [1]: 54 µM | Activity [2]: Active | IC50 [3]: 55 µM | Activity [4]: Active
